Assay outcomes from PubChem BioAssay.
IDH1 mut inh: blocks human IDH1 R132H reductase activity; diaphorase/resazurin fluorescence, 60 min; actives 0.18% (n = 70,000); inhibition, % at 10 µM; O75874; in the data active = inhibition above about 34%; inconclusive = no clear call, values can overlap the other calls; inactive = below about 11%
T cruzi growth-1: blocks T. cruzi growth in NIH3T3 culture | T. cruzi beta-gal in NIH3T3, GalScreen luminescence, 90 h | inhibition, % at 8.34 µM | actives 5.9% (n = 77,000) | AID 624255;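 active = mean inhibition above about 93%, with at least 55% of replicates each passing it, limit read from the data, passing the limit was not always enough; inconclusive = only one of those two conditions holds; inactive = neither condition holds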
GASC1 inh: inhibitors of human demethylase GASC-1 KDM4C | actives 0.15% (n = 96,000) | GST-KDM4C 2-372, H3K9me3 peptide, LANCE TR-FRET | Q9H3R0 | inhibition, % at 12.5 µM;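 active = mean replicate inhibition above about 25%, with at least 55% of replicates also reaching it, limit read from the data, passing the limit was not always enough; inconclusive = only one of those two conditions met; inactive = neither condition met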
Target sequence (Q9H3R0 2-372 limits assumed): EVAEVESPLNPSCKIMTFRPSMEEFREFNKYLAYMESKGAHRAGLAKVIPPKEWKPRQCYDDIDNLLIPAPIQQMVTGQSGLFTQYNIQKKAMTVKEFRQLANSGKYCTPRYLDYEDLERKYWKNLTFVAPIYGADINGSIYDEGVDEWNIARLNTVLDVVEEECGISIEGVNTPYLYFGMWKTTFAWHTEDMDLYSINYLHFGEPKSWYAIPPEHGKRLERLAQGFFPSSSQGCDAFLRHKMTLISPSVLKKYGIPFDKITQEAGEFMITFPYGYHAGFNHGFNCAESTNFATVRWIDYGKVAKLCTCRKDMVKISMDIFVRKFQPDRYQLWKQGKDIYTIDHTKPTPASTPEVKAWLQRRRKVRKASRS
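System: N-terminal GST-fused human GASC-1 (KDM4C) fragment, residues 2-372 / Amount: 10 nM GST-KDM4C in enzyme reaction / Also added: H3K9me3 peptide with Fe(II)/2OG / Times: 30 min demethylation and 1 h detection at room temperature / Signal: LANCE TR-FRET / Read-out basis: Fall in 671/618 emission ratio as inhibition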
T cruzi growth-2: inhibitors of T. cruzi proliferation. shares compounds with T cruzi growth-1. T. cruzi beta-gal in NIH3T3, GalScreen luminescence, 90 h. inhibition, % at 8.35 µM. actives 72% (n = 5,600). AID 651739;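 active = mean replicate inhibition above about 95% and at least 55% of replicates individually reaching it, limit read from the data; inconclusive = only one of the two criteria is met; inactive = neither criterion is met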
T cruzi growth-3: inhibitors of T. cruzi proliferation | AID 651740 | inhibition, % at 2.09 µM | shares compounds with T cruzi growth-1 | actives 21% (n = 5,600) | T. cruzi beta-gal in NIH3T3, GalScreen luminescence, 90 h;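 active = mean inhibition above about 95%, with at least 55% of replicates also reaching it, limit read from the data; inconclusive = meets just one of the two conditions; inactive = meets neither condition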
NIH3T3 tox: kills mouse NIH/3T3 fibroblasts. NIH/3T3 viability, CellTiter-Glo ATP luminescence, 90 h. cytotoxicity (signal decrease), % at 8.35 µM. actives 14% (n = 5,600). shares compounds with T cruzi growth-1;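 active = mean signal decrease across replicates above about 35% based on untreated-well scatter, with enough replicates individually passing, limit read from the data; inconclusive = no rule stated though some were filed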
3T3 cytotox 2: NIH/3T3 (mouse) viability loss; shares compounds with T cruzi growth-1; NIH/3T3 viability, CellTiter-Glo ATP luminescence, 90 h; inhibition, % at 24.9 µM; actives 56% (n = 5,600);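 active = mean loss of cell viability signal at or above a set limit, and enough replicates individually reaching it; inconclusive = meets only the mean limit or only the replicate share; inactive = meets neither condition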
A number is an active result; n = inactive; u = inconclusive; x = no result given; ! = not active in a repeat. The entries come from a sample that favours hits as a whole.

SMILES	IDH1 mut inh	T cruzi growth-1	GASC1 inh	T cruzi growth-2	T cruzi growth-3	NIH3T3 tox	3T3 cytotox 2
Cc1cc(I)ccc1NC(=O)CN(c1ccc(F)c(Cl)c1)S(C)(=O)=O	n	x	x	x	x	x	x
C[C@@H]1CN([C@@H](C)CO)S(=O)(=O)c2ccc(C3=CCCC3)cc2O[C@@H]1CN(C)C(=O)C1CCOCC1	x	n	n	x	x	x	x
C[C@@H]1CN([C@H](C)CO)S(=O)(=O)c2ccc(C3=CCCCC3)cc2O[C@@H]1CN(C)Cc1cccnc1	x	x	n	x	x	x	x
C[C@@H]1CN([C@H](C)CO)C(=O)c2cc(N(C)C)ccc2O[C@@H](C)CCCCO[C@H]1CN(C)S(=O)(=O)c1ccc(Cl)cc1	n	n	n	x	x	x	x
CCS(=O)(=O)N1CCCCN2[C@H](CO)[C@H](c3ccc(-c4ccccc4)cc3)[C@H]2C1	x	n	n	x	x	x	x
COc1ccc(CN(C)C[C@H]2OCCCC[C@@H](C)Oc3ccc(NC(=O)Nc4ccc(OC)cc4)cc3C(=O)N([C@@H](C)CO)C[C@H]2C)cc1	n	104.5	n	103.3	n	n	105.7
C[C@H](CO)N1C[C@H](C)[C@@H](CN(C)S(=O)(=O)c2ccc(F)cc2)OCCCC[C@H](C)Oc2ccc(NC(=O)Nc3ccc(F)cc3)cc2C1=O	n	100	n	108	n	n	n
C[C@H](CO)N1C[C@H](C)[C@@H](CN(C)CC2CCCCC2)Oc2ccc(NC(=O)CCC(F)(F)F)cc2C1=O	x	u	x	n	n	n	n
C[C@@H]1CN([C@H](C)CO)C(=O)c2cc(NS(=O)(=O)c3cccs3)ccc2O[C@@H]1CN(C)Cc1ccc(-c2ccccc2)cc1	n	93.4	n	n	n	n	n
C[C@@H]1CN([C@@H](C)CO)C(=O)c2cc(C#Cc3ccccc3F)cnc2O[C@H]1CN(C)S(=O)(=O)c1ccccc1F	n	107.7	n	115.2	105.5	n	68.0
CC(C)C#Cc1ccc([C@H]2[C@H](CO)N3CCCCN(S(=O)(=O)Cc4ccccc4)C[C@@H]23)cc1	x	109	n	106	n	n	104
C[C@H]1CCCCO[C@@H](CN(C)Cc2ccccc2)[C@@H](C)CN([C@@H](C)CO)C(=O)c2cc(NC(=O)Nc3ccc(F)cc3)ccc2O1	n	n	n	x	x	x	x
COc1ccc(NC(=O)N(C)C[C@@H]2OCCCC[C@H](C)Oc3ccc(NC(=O)C4CCCCC4)cc3C(=O)N([C@@H](C)CO)C[C@@H]2C)cc1	n	n	n	x	x	x	x
CN(C)CC#Cc1ccc([C@@H]2[C@H](CO)N3CCCCN(S(=O)(=O)c4ccccc4)C[C@@H]23)cc1	x	n	n	x	x	x	x
C[C@@H]1CN([C@H](C)CO)S(=O)(=O)c2ccc(C3=CCCC3)cc2O[C@@H]1CN(C)C(=O)C1CCCCC1	x	115	n	102	n	u	n
COC(=O)c1ccccc1NC(=O)C1CC(c2ccc(Cl)c(Cl)c2)=NO1 (stereo not given)	n	x	x	x	x	x	x
COc1ccc(CN(C)C[C@H]2OCCCC[C@H](C)Oc3ccc(NC(=O)Nc4ccccc4)cc3C(=O)N([C@@H](C)CO)C[C@H]2C)cc1	x	u	n	109.1	n	n	34.4
O=C(Nc1ccccc1C(=O)NCCOc1ccccc1)c1ccc(Cl)cc1	n	x	x	x	x	x	x
Cc1ccc([N+](=O)[O-])cc1NC(=O)CN(c1cc(C(F)(F)F)ccc1Cl)S(C)(=O)=O	n	x	x	x	x	x	x
C[C@@H]1CN([C@H](C)CO)C(=O)c2cc(C#CCN(C)C)cnc2O[C@H]1CN(C)Cc1ccccc1	n	n	x	x	x	x	x
CC(=O)Nc1ccc2c(c1)C(=O)N(C)[C@@H]1CC[C@@H](CC(=O)NCC3CCCCC3)O[C@H]1CO2	x	99	n	n	n	n	n
O=C(c1ccc(F)cc1)N1CCCCN2[C@H](CO)[C@H](c3ccc(C#CC4(O)CCCC4)cc3)[C@H]2C1	x	105.9	n	n	n	n	n
CN(C)C(=O)[C@H]1[C@H](CO)[C@H]2Cn3c(ccc(C4=CCCCC4)c3=O)[C@@H]1N2Cc1ccccc1	x	n	n	x	x	x	x
CCCN(C)C[C@H]1OCCCC[C@@H](C)Oc2ccc(NS(C)(=O)=O)cc2C(=O)N([C@H](C)CO)C[C@@H]1C	x	n	n	x	x	x	x
C[C@H]1CN([C@@H](C)CO)S(=O)(=O)c2ccc(C#CCN(C)C)cc2O[C@H]1CN(C)S(=O)(=O)c1cccc(F)c1	n	x	n	x	x	x	x
SMILES	IDH1 mut inh	T cruzi growth-1	GASC1 inh	T cruzi growth-2	T cruzi growth-3	NIH3T3 tox	3T3 cytotox 2
C[C@H](CO)N1C[C@H](C)[C@H](CN(C)Cc2ccccc2F)Oc2cc(C3=CCCC3)ccc2S1(=O)=O	x	n	n	x	x	x	x
C[C@@H]1CN([C@H](C)CO)C(=O)Cc2cc(NC(=O)Cc3cn(C)c4ccccc34)ccc2O[C@H]1CN(C)Cc1ccc(C(=O)Nc2ccccc2N)cc1	n	u	n	n	n	n	n
C[C@H]1CN([C@@H](C)CO)S(=O)(=O)c2ccc(-c3cccc(C#N)c3)cc2O[C@H]1CN(C)C(=O)Nc1ccccc1F	n	117	n	103	n	37	64
COc1ccc(NC(=O)CSc2nnc3sc4ccccc4n23)cc1	n	x	x	x	x	x	x
C[C@H]1CN([C@@H](C)CO)S(=O)(=O)c2ccc(C3=CCCC3)cc2O[C@@H]1CN(C)C(=O)C1CCCCC1	x	105!	n	102!	n	n	57!
COC(=O)c1ccccc1NC(=O)C1=C(C)NC(=S)NC1c1ccc(OC2CCCC2)c(OC)c1 (stereo not given)	n	x	x	x	x	x	x
C[C@H]1CN([C@@H](C)CO)C(=O)c2cccc(NC(=O)c3ccc(-c4nccs4)cc3)c2O[C@H]1CN(C)Cc1ccc(Oc2ccccc2)cc1	n	n	n	x	x	x	x
C[C@@H]1CN([C@H](C)CO)C(=O)c2cc(C#CCN(C)C)cnc2O[C@@H]1CN(C)Cc1ccc(C(=O)O)cc1	n	104.9	n	n	n	n	n
Cc1ccc(-c2ccc([C@H]3[C@H]4CN(C(=O)Nc5ccccc5)CCCCN4[C@H]3CO)cc2)cc1	x	109	n	107	n	n	91
Cc1ccc(NC(=O)Cn2cnc3sc(C(=O)OC(C)C)c(C)c3c2=O)cc1	n	x	x	x	x	x	x
O=S(=O)(N[C@H]1CC[C@@H](CCn2cc(-c3cccc(F)c3)nn2)O[C@H]1CO)c1ccc(Cl)cc1	n	111	n	n	n	n	n
CSc1ccccc1NC(=O)CSc1nnnn1-c1ccccc1F	n	x	x	x	x	x	x
O=C(NO)c1ccc(C(=O)N/N=C/c2ccc(O)c(O)c2O)cc1	n	x	x	x	x	x	x
O=C(Nc1ccccc1)N1CCCCN2[C@H](C1)[C@H](c1ccc(-c3ccccc3)cc1)[C@@H]2CO	x	128	n	103	n	n	n
COc1ccc(CN(C)C[C@@H]2OCCCC[C@@H](C)Oc3ccc(NC(=O)Nc4ccc(OC)cc4)cc3C(=O)N([C@H](C)CO)C[C@@H]2C)cc1	n	n	x	x	x	x	x
COc1ccccc1OCC(=O)Nc1ccc(C)cc1[N+](=O)[O-]	n	x	x	x	x	x	x
C[C@@H]1CN([C@@H](C)CO)C(=O)c2cccc(NC(=O)C3CCOCC3)c2O[C@H]1CN(C)C(=O)Nc1ccc(C(F)(F)F)cc1	n	99	n	n	n	n	29
